Reference: ChEMBL document CHEMBL1811774, “Chromone, a privileged scaffold for the development of monoamine oxidase inhibitors” (J Med Chem, 2011)

Experiments:
[1] = biological target: T1, Amine oxidase [flavin-containing] B (Homo sapiens, UniProt P27338); test: Inhibition of human MAO-B assessed as inhibition of p-tyramine oxidation to p-hydroxyphenyl-acetaldehyde after 15 mins by fluorimetric method
T1 sequence (P27338 whole entry): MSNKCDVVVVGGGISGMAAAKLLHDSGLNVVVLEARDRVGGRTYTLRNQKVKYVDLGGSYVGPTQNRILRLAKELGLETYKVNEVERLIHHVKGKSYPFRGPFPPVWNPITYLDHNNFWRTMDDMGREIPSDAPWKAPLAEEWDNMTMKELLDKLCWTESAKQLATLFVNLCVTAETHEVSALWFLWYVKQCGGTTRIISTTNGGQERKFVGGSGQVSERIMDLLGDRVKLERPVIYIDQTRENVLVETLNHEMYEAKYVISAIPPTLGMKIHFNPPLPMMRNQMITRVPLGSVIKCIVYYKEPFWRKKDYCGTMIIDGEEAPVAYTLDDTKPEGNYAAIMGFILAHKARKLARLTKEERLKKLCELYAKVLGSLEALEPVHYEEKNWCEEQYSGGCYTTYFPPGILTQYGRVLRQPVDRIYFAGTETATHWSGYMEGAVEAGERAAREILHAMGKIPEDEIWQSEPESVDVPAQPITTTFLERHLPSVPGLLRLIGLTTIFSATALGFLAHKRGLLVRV

[2] = biological target: T2, Amine oxidase [flavin-containing] A (Homo sapiens, UniProt P21397); test: Inhibition of human MAO-A assessed as inhibition of p-tyramine oxidation to p-hydroxyphenyl-acetaldehyde at 100 uM after 15 mins by fluorimetric method; conditions: 0.25 h
T2 sequence (P21397 whole entry): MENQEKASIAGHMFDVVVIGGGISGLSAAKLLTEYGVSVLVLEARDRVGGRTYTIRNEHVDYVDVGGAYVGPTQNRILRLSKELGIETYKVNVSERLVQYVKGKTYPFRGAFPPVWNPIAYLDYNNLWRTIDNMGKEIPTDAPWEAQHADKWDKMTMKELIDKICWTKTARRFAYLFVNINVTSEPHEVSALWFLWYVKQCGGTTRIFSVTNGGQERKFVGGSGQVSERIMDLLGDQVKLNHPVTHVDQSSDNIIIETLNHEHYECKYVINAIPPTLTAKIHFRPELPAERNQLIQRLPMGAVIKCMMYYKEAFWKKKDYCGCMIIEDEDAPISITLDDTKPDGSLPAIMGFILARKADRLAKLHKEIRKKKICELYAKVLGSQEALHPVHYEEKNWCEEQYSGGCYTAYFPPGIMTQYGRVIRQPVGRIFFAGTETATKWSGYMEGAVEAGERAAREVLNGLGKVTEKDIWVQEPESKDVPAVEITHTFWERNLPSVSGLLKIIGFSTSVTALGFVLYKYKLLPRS

Homo sapiens = organism: Homo sapiens; test: Selectivity index, ratio of IC50 for human MAO-A to IC50 for human MAO-B
[3] = biological target: T2, Amine oxidase [flavin-containing] A; test: Inhibition of human MAO-A assessed as inhibition of p-tyramine oxidation to p-hydroxyphenyl-acetaldehyde after 15 mins by fluorimetric method
Method in brief: (§1)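 Microsomal recombinant hMAO-A or hMAO-B from baculovirus-infected BTI-TN5B1-4 insect cells. Enzyme was set to oxidize 165 pmol p-tyramine/min (MAO-A 1.1 μg, MAO-B 7.5 μg protein). It was preincubated with compound 15 min at 37 C in 0.05 M sodium phosphate, pH 7.4. Reaction started with final 200 μM Amplex Red, 1 U/mL HRP and 1 mM p-tyramine. H2O2-derived resorufin fluorescence (ex 545/em 590) read over 15 min at 37 C, background-subtracted, against vehicle controls. Highest concentration 100 μM or 1 mM; mean ± SEM, n = 5.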

[4] = biological target: T1, Amine oxidase [flavin-containing] B; test: Inhibition of human MAO-B assessed as inhibition of p-tyramine oxidation to p-hydroxyphenyl-acetaldehyde at 100 uM after 15 mins by fluorimetric method; conditions: 0.25 h; method in brief: as §1
[5] = biological target: T1, Amine oxidase [flavin-containing] B; test: Inhibition of human MAO-B assessed as inhibition of p-tyramine oxidation to p-hydroxyphenyl-acetaldehyde at 1 mM after 15 mins by fluorimetric method; conditions: 0.25 h, 1000 µM; method in brief: as §1
[6] = biological target: T1, Amine oxidase [flavin-containing] B; test: Reversible inhibition of human MAOB expressed assessed as inhibition of p-tyramine oxidation to p-hydroxyphenyl-acetaldehyde at 100 uM measured before repeated washing by centrifugation-ultrafiltration method
Method in brief: (§2)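 Recombinant hMAO-B preincubated with a single compound concentration for 15 min at 37 C in 0.05 M sodium phosphate, pH 7.4. One aliquot kept at 4 C, unwashed. The rest was ultrafiltered through a 30 kDa membrane (9000g, 20 min, 4 C), resuspended and spun twice more.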

[7] = biological target: T1, Amine oxidase [flavin-containing] B; test: Irreversible inhibition of human MAOB expressed assessed as inhibition of p-tyramine oxidation to p-hydroxyphenyl-acetaldehyde at 100 uM measured after repeated washing by centrifugation-ultrafiltration method; method in brief: as §2

IC50 [1] [µM]	inhibition (INH) [2]	Ratio IC50 (Homo sapiens)	IC50 [3] [µM]	inhibition (INH) [4]	other results	Compound
37.7	Not Active	> 2.7				CCCNC(=O)c1coc2ccccc2c1=O
0.93	Not Active	> 107				O=C(NC1CCCCC1)c1coc2ccccc2c1=O
0.076		110	8.34			COc1ccc(NC(=O)c2coc3ccccc3c2=O)cc1O
	Not Active			Not Active		O=C(Nc1ccc(OC(F)(F)F)cc1)c1cc(=O)c2ccccc2o1
	Not Active			Not Active		COc1ccc(NC(=O)c2cc(=O)c3ccccc3o2)cc1O
2.33	Not Active	> 43				COc1ccc(NC(=O)c2coc3ccccc3c2=O)cc1OC
	Not Active				inhibition (INH) [5]: Not Active	CCCNC(=O)c1cc(=O)c2ccccc2o1
1.08	Not Active	> 93				O=C(Nc1ccc(OC(F)(F)F)cc1)c1coc2ccccc2c1=O
	Not Active			Not Active		O=C(Nc1ccccc1)c1cc(=O)c2ccccc2o1
0.11	Not Active	> 909				O=C(Nc1ccc(C(F)(F)F)cc1)c1coc2ccccc2c1=O
	Not Active				inhibition (INH) [5]: Not Active	O=C(NC1CCCCC1)c1cc(=O)c2ccccc2o1
	Not Active			Not Active		O=C(Nc1ccc(C(F)(F)F)cc1)c1cc(=O)c2ccccc2o1
	Not Active			Not Active		O=C(Nc1ccc(Cl)cc1)c1cc(=O)c2ccccc2o1
11.8		0.94	11.1			O=C(Nc1ccc([N+](=O)[O-])cc1)c1coc2ccccc2c1=O
0.064		74	4.76		inhibition at 100 µM [6]: 60.3%; inhibition at 100 µM [7]: 23.5%	O=C(Nc1ccc(O)cc1)c1coc2ccccc2c1=O
	Not Active			Not Active		O=C(Nc1ccc([N+](=O)[O-])cc1)c1cc(=O)c2ccccc2o1
2.66		0.071	0.19			O=C(Nc1ccc(O)c(O)c1)c1cc(=O)c2ccccc2o1
41.9		1.6	65.2			O=C(Nc1ccc(O)cc1)c1cc(=O)c2ccccc2o1
0.16		2.7	0.43			O=C(Nc1ccc(O)c(O)c1)c1coc2ccccc2c1=O
	Not Active			Not Active		COc1ccc(NC(=O)c2cc(=O)c3ccccc3o2)cc1OC
